# Assay results as given in ChEMBL document CHEMBL3272175, “Potential antitumor agents. 17. 9-Anilino-10-methylacridinium salts” (J Med Chem, 1976).
# Assays:
# L1210 [1] = assay: Antitumor activity against mouse L1210 cells allografted in C3H/DBA2 F1 mouse assessed as increase in life span at optimum dose, ip qd administered for 5 days relative to control; format: functional
# How it was run: (§1)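 Mice: C3H/DBA2 F1 hybrids, 18.5-22.5 g, inoculated ip with 10⁵ L1210 cells on day 1. Treatment ip daily for 5 days from 24 h later, dose in 0.2 ml water (suspended or dissolved). T/C = ratio of mean life spans, treated vs control; optimum dose gives maximum T/C.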
# L1210 [2] = assay: Antitumor activity against mouse L1210 cells allografted in ip dosed C3H/DBA2 F1 mouse assessed as optimum dose required to increase in maximum life span administered as qd for 5 days; format: functional; how it was run: as §1
# [3] = Dissociation constant, pKa of the compound; format: physicochemical
pKa [3],Structure (SMILES),T/C (L1210 [1]) [%],Activity (L1210 [2]) [mg/kg/day]
–,C[n+]1c2ccccc2c(Nc2ccc(NS(C)(=O)=O)cc2)c2ccccc21,184,95
–,C[n+]1c2ccccc2c(Nc2ccccc2)c2ccccc21,–,>500
12.4,Cn1ccc(=N)c2ccccc21,–,–
–,CC(=O)Nc1ccc2c(Nc3ccc(NS(C)(=O)=O)cc3)c3ccccc3[n+](C)c2c1,134,15
–,C[n+]1c2ccccc2c(Nc2ccc(NS(C)(=O)=O)cc2)c2cc(Br)ccc21,168,47
–,CC(=O)Nc1ccc2c(c1)c(Nc1ccccc1)c1ccccc1[n+]2C,158,22
–,COc1cc(NS(C)(=O)=O)ccc1Nc1c2ccccc2nc2ccccc12 [AMSACRINE],196,12
–,C[n+]1c2ccccc2c(Nc2ccc(NS(C)(=O)=O)cc2)c2cc(N)ccc21,180,1.25
–,CC(=O)Nc1cccc(Nc2c3ccccc3[n+](C)c3ccccc23)c1,132,67
–,COc1cc(NS(C)(=O)=O)ccc1Nc1c2ccccc2[n+](C)c2ccc(Cl)cc12,179,12
–,Nc1ccc(Nc2c3ccccc3nc3ccccc23)cc1,172,33
–,C[n+]1c2ccccc2c(Nc2ccc(NS(C)(=O)=O)cc2)c2ccc([N+](=O)[O-])cc21,–,>500
–,COc1cc(NS(C)(=O)=O)ccc1Nc1c2ccccc2[n+](C)c2ccccc12,172,12
–,CCCS(=O)(=O)Nc1ccc(Nc2c3ccccc3[n+](C)c3ccccc23)cc1,–,>500
–,Nc1cccc(Nc2c3ccccc3nc3ccccc23)c1,146,40
–,CCCCS(=O)(=O)Nc1ccc(Nc2c3ccccc3[n+](C)c3ccccc23)cc1,–,>500
–,CS(=O)(=O)Nc1ccc(Nc2c3ccccc3nc3cc(N)ccc23)cc1,178,25
–,C[n+]1c2ccccc2c(Nc2ccccc2)c2cc(N)ccc21,162,14
–,CS(=O)(=O)Nc1ccc(Nc2c3ccccc3nc3ccccc23)cc1,207,45
–,COc1cc(NS(C)(=O)=O)ccc1Nc1c2ccccc2nc2ccc(Br)cc12,219,6
–,COc1cc(NS(C)(=O)=O)ccc1Nc1c2ccccc2[n+](C)c2ccc(Br)cc12,158,12
12.5,Cn1ccc(=N)cc1,–,–
–,CCS(=O)(=O)Nc1ccc(Nc2c3ccccc3nc3ccccc23)cc1,183,150

pKa [3],Structure (SMILES),T/C (L1210 [1]) [%],Activity (L1210 [2]) [mg/kg/day]
–,C[n+]1c2ccccc2c(Nc2ccc(S(N)(=O)=O)cc2)c2ccccc21,–,>500
–,CCS(=O)(=O)Nc1ccc(Nc2c3ccccc3[n+](C)c3ccc(Cl)cc23)c(OC)c1,166,60
–,CCS(=O)(=O)Nc1ccc(Nc2c3ccccc3[n+](C)c3ccccc23)cc1,166,110
–,C[n+]1c2ccccc2c(Nc2cccc(N)c2)c2ccccc21,137,120
–,CC(=O)Nc1ccc2c(c1)c(Nc1ccc(NS(C)(=O)=O)cc1)c1ccccc1[n+]2C,181,6
–,C[n+]1c2ccccc2c(Nc2ccccc2)c2ccc(N)cc21,148,20
–,CCCS(=O)(=O)Nc1ccc(Nc2c3ccccc3nc3ccccc23)cc1,134,225
–,CC(=O)Nc1ccc2c(Nc3ccccc3)c3ccccc3[n+](C)c2c1,126,50
–,C[n+]1c2ccccc2c(Nc2ccc(NS(C)(=O)=O)cc2)c2ccc(N)cc21,167,5
–,C[n+]1c2ccccc2c(Nc2ccc(C(N)=O)cc2)c2ccccc21,–,>500
–,CC(=O)Nc1ccc2nc3ccccc3c(Nc3ccc(NS(C)(=O)=O)cc3)c2c1,214,13
–,C[n+]1c2ccccc2c(Nc2ccccc2)c2ccc([N+](=O)[O-])cc21,–,>500
–,CS(=O)(=O)Nc1ccc(Nc2c3ccccc3nc3ccc(N)cc23)cc1,181,2.5
–,COc1cc(NS(C)(=O)=O)ccc1Nc1c2ccccc2nc2ccc(Cl)cc12,172,10
–,CC(=O)Nc1ccc2c(Nc3ccc(NS(C)(=O)=O)cc3)c3ccccc3nc2c1,147,375
–,c1ccc(Nc2c3ccccc3nc3ccccc23)cc1,–,>500
–,NS(=O)(=O)c1ccc(Nc2c3ccccc3nc3ccccc23)cc1,–,>500
–,CC(=O)Nc1cccc(Nc2c3ccccc3nc3ccccc23)c1,133,30
–,NC(=O)c1ccc(Nc2c3ccccc3nc3ccccc23)cc1,–,>500
–,CCCCS(=O)(=O)Nc1ccc(Nc2c3ccccc3nc3ccccc23)cc1,–,>500
–,CS(=O)(=O)Nc1ccc(Nc2c3ccccc3nc3cc([N+](=O)[O-])ccc23)cc1,127,250
–,CS(=O)(=O)Nc1ccc(Nc2c3ccccc3nc3ccc(Br)cc23)cc1,165,35
–,C[n+]1c2ccccc2c(Nc2ccc(N)cc2)c2ccccc21,163,75
